Assay results from article PMC3280409 (Analytical and Bioanalytical Chemistry, 2012).
Structures can show the parent of a compound that is named as a salt. d = 2'-deoxy (DNA); r = 2'-OH (RNA)

Legend:
[1] = molecular target: MBNL1-His6/Biot-(CUG)12 binding; experiment: HTRF binding assay of MBNL1-His6 and Biot-; settings: for IC50: read-out: IC50 (μM) HTRF, hit confirmation, 12-point 1:3 titration, 0.3 nM – 57.5 μM, 1536-well, duplicates
Outline: (§1)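 Recombinant MBNL1-His6 (IPTG-induced, Ni-agarose purified, desalted, purity-corrected by SYPRO-stained gel) at 20 nM with 20 nM Biot-(CUG)12. Read after 60 min at room temperature, in duplicate points. IC50 from dose-response inhibition fits of three independent experiments.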

(CUG)20 RNA = experiment: RNA degradation assay; type: biochemical; settings: 30 min, assay buffer, 37°C, varying compound concentrations (NF449 up to 800 μM)
Outline: (§2)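 5′-32P-labelled RNA was gel-purified, denatured at 85°C for 1 min and slow-cooled to 37°C. At 100 pM it was incubated with varying test compound concentrations in Tris-HCl pH 8.0/NaCl/KCl/MgCl2 assay buffer for 30 min at 37°C. The reaction was stopped with 7.5 M urea/20 mM EDTA and analysed on denaturing 12% PAGE.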

(CAG)20 RNA = experiment: RNA degradation assay; type: biochemical; settings: 30 min, assay buffer, 37°C, varying compound concentrations (NF449 up to 800 μM)
Outline: as §2

[2] = tested on: MBNL1-His6/Biot-(CUG)12 binding; experiment: AlphaScreen binding assay of MBNL1-His6 and Biot-; settings: 1536-well format, 4 ul final volume
Outline: as §1

(CUG)109 transcript = experiment: Filter binding assay of MBNL1 constructs to; settings: read-out: KD, (CUG)109 binding affinity
Outline: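 5′-32P-labelled RNA was denatured at 85°C for 1 min and slow-cooled to 37°C in Tris-HCl pH 8.0/NaCl/KCl/MgCl2 assay buffer. It was incubated with full-length or truncated recombinant MBNL1 for 30 min at 37°C, then captured on a nitrocellulose/Hybond N+ sandwich by slot-blot. Kd came from a one-site binding model over three independent experiments.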

CC(O)C(C)OC(=O)[C@@H]1C[C@@H]2c3cccc4c3c(cn4C(C)C)C[C@H]2N(C)C1 (some centres unmarked) [LY-53,857 maleate]
IC50 [1]: 38 µM

CN1C[C@H](CNC(=O)OCc2ccccc2)C[C@@H]2c3cccc4c3c(cn4C)C[C@H]21 [Metergoline]
IC50 [1]: 52 µM

O=C(Nc1cc(C(=O)Nc2ccc(S(=O)(=O)O)cc2S(=O)(=O)O)cc(C(=O)Nc2ccc(S(=O)(=O)O)cc2S(=O)(=O)O)c1)Nc1cc(C(=O)Nc2ccc(S(=O)(=O)O)cc2S(=O)(=O)O)cc(C(=O)Nc2ccc(S(=O)(=O)O)cc2S(=O)(=O)O)c1 [NF449 octasodium salt]
IC50 [1]: 31 µM

CCCN1C[C@H](CSC)C[C@@H]2c3cccc4[nH]cc(c34)C[C@H]21 [Pergolide methanesulfonate]
IC50 [1]: 24.8 µM

Cn1ccc2cc(NC(=O)Nc3cccnc3)ccc21 [SB 200646 HCl]
IC50 [1]: 55.7 µM

Cl.Cl.Oc1ccc2c3c1O[C@H]1c4[nH]c5c(c4C[C@@]4(O)[C@@H](C2)N(CC2CC2)CC[C@]314)C[C@@]1(O)[C@H]2Cc3ccc(O)c4c3[C@@]1(CCN2CC1CC1)[C@H]5O4 [nor-Binaltorphimine dihydrochloride]
RNA degradation of (CUG)20 ((CUG)20 RNA): significant RNA degradation | RNA degradation of (CAG)20 ((CAG)20 RNA): significant RNA degradation | IC50 [1]: 21.9 µM

ssCAG-21: unlabeled mixed RNA/DNA oligo, sequence 5′-rUrArGrCrArGrCrArGrCrArGrCrArGrCrArGrCTT; positive control competitive inhibitor (UAGCAGCAGCAGCAGCAGCTT; sugars from the 5' end r19 d2, backbone not given here)
IC50 of inhibition of MBNL1-(CUG)12 binding, AlphaScreen [2]: comparable to those obtained from the 384-well assays | IC50 of inhibition of MBNL1-(CUG)12 binding, HTRF ([1]; 1536-well format, 4 ul final volume): comparable to those obtained from the 384-well assays

B1: MBNL1-FL: full length recombinant MBNL1 protein (protein, UniProt Q9NR56 1-388, looked up)
chain: MAVSVTPIRDTKWLTLEVCREFQRGTCSRPDTECKFAHPSKSCQVENGRVIACFDSLKGRCSRENCKYLHPPPHLKTQLEINGRNNLIQQKNMAMLAQQMQLANAMMPGAPLQPVPMFSVAPSLATNASAAAFNPYLGPVSPSLVPAEILPTAPMLVTGNPGVPVPAAAAAAAQKLMRTDRLEVCREYQRGNCNRGENDCRFAHPADSTMIDTNDNTVTVCMDYIKGRCSREKCKYFHPPAHLQAKIKAAQYQVNQAAAAQAAATAAAMTQSAVKSLKRPLEATFDLGIPQAVLPPLPKRPALEKTNGATAVFNTGIFQYQQALANMQLQQHTAFLPPVPMVHGATPATVSAATTSATSVPFAATATANQIPIISAEHLTSHKYVTQM
modifications: full-length
Kd ((CUG)109 transcript): 0.00692 ± 0.00078 µM
